The text below walks through data of ChEMBL document CHEMBL1148531, “The discovery of new 11beta-hydroxysteroid dehydrogenase type 1 inhibitors by common feature pharmacophore modeling and virtual screening” (J Med Chem, 2006).

One may read the IC50 as the concentration that gives 50% inhibition.

For test [1], the target named is T1, 11-beta-hydroxysteroid dehydrogenase 1 (Homo sapiens, UniProt P28845). Nature of the test: Inhibition of human recombinant 11-beta-HSD1 expressed in HEK293 cells at 10 uM. Type of test: cell-based. Further details: scale not given: the % may be the effect or the level left. The procedure, abridged: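 Lysates of HEK-293 cells expressing human 11β-HSD1; conversion of 200 nM tritiated cortisone with 500 µM NADPH, test compound at 10 µM; percent inhibition reported.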
Target sequence in this assay (P28845 whole entry, looked up): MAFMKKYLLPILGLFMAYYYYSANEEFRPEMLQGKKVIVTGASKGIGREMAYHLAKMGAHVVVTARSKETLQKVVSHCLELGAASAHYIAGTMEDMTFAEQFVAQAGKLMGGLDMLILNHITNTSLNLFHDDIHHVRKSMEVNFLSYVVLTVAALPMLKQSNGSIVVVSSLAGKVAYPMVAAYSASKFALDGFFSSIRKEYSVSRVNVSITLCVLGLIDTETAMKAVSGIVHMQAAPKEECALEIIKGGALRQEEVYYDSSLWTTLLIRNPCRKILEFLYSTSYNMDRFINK

The target of test [2] is T2, 17-beta-hydroxysteroid dehydrogenase type 1 (Homo sapiens, UniProt P14061).
T2 sequence (P14061 whole entry): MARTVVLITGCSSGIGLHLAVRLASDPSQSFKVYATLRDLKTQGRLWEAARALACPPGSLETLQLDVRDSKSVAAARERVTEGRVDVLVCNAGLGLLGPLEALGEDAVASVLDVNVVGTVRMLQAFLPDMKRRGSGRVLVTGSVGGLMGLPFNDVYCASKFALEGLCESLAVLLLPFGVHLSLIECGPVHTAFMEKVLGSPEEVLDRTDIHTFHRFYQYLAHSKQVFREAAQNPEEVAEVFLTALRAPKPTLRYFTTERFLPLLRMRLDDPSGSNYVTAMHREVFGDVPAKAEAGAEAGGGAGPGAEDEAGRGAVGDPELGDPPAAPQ
Nature of the test: Inhibition of human recombinant 17betaHSD1 expressed in HEK293 cells. Type of test: cell-based. An outline of the steps: (§1)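 Lysates of HEK-293 cells expressing human recombinant enzyme; inhibitor 50 nM–30 µM final, DMSO ≤0.1%. 11β-HSD1: 200 nM [1,2,6,7-3H]cortisone, 500 µM NADPH. 17β-HSD1: 200 nM radiolabeled estrone, 500 µM NADPH. 17β-HSD2: 200 nM radiolabeled estradiol, 500 µM NADP+. IC50 by nonlinear regression, first-order kinetics; mean ± SD, at least four experiments.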

Another test concerns HEK293. The test is described as follows: Cytotoxicity against HEK293 cells upto 40 uM by MTT assay. Conditions: Homo sapiens. The format is functional, cell-based. An outline of the steps: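 HEK-293 cells on poly-D-lysine-coated wells exposed 4 h at 37 °C to 40 µM compound, then fresh medium with 0.5 mg/mL MTT; formazan dissolved in DMSO, absorbance A570 − A690. Controls: chloroform 1% v/v and NaOH 50 mM.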
For orientation: Tetrazolium dyes change colour on reduction, which living cells bring about.

Test [3] has as its target T3, 17-beta-hydroxysteroid dehydrogenase type 2 (Homo sapiens, UniProt P37059).
T3 sequence (P37059 whole entry): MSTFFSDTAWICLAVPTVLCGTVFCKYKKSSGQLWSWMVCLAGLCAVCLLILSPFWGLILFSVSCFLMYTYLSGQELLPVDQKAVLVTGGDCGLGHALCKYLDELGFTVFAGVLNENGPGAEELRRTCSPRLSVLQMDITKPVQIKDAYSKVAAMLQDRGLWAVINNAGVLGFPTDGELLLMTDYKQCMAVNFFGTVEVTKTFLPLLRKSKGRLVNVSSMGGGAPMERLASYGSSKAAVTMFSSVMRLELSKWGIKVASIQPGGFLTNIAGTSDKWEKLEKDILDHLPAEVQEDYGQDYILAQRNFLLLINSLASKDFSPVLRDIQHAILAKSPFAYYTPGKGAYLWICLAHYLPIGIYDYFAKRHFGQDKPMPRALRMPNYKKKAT
Nature of the test: Inhibition of human recombinant 17-beta-HSD2 expressed in HEK293 cells. Type of test: cell-based. The procedure, abridged: as §1

For test [4], the target named is Mineralocorticoid receptor (Homo sapiens) (UniProt P08235). Nature of the test: Inhibition of MR-mediated transactivation of galactosidase reporter gene in HEK293 cells. In general terms: Reporter assays use an easily measured gene product as a stand-in for the process of interest.
The target of a further test is T4, Glucocorticoid receptor (Homo sapiens, UniProt P04150).
T4 sequence (P04150 whole entry): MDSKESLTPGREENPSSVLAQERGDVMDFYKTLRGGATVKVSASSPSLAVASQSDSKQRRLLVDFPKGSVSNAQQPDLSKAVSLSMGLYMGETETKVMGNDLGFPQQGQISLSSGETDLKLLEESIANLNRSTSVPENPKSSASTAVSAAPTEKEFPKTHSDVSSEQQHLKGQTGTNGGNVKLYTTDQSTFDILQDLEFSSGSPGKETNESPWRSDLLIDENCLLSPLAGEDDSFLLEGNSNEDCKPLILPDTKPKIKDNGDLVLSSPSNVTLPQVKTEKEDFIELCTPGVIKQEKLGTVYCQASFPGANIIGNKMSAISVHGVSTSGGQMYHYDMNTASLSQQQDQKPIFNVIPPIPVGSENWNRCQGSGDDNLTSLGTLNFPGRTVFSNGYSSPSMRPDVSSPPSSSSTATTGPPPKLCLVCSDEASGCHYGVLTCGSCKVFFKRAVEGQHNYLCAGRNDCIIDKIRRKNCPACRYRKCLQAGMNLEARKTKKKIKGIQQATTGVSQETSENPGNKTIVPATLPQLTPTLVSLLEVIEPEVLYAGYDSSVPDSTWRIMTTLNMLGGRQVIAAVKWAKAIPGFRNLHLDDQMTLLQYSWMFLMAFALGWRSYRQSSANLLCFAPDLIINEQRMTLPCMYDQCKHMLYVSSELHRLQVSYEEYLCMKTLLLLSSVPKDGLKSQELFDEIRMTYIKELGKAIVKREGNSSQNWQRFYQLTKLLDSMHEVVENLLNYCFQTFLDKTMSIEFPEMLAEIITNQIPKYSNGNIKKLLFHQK
The test is described as follows: Inhibition of GR-mediated transactivation of galactosidase reporter gene in HEK293 cells in absence of 11betaHSD1. The format is functional, cell-based. An outline of the steps: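 HEK-293 cells transfected with pMMTV-LacZ, pCMV-LUC and GR plus empty pcDNA3 (no 11β-HSD1/H6PDH). After 6 h, washed into steroid-free medium, then 24 h with 100 nM cortisol and graded inhibitor. β-Galactosidase normalized to luciferase, as % of steroid-only control. Four independent experiments, means ± SD.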

Test [5] concerns the target T5, Mineralocorticoid receptor (Homo sapiens, UniProt P08235).
T5 sequence (P08235 whole entry): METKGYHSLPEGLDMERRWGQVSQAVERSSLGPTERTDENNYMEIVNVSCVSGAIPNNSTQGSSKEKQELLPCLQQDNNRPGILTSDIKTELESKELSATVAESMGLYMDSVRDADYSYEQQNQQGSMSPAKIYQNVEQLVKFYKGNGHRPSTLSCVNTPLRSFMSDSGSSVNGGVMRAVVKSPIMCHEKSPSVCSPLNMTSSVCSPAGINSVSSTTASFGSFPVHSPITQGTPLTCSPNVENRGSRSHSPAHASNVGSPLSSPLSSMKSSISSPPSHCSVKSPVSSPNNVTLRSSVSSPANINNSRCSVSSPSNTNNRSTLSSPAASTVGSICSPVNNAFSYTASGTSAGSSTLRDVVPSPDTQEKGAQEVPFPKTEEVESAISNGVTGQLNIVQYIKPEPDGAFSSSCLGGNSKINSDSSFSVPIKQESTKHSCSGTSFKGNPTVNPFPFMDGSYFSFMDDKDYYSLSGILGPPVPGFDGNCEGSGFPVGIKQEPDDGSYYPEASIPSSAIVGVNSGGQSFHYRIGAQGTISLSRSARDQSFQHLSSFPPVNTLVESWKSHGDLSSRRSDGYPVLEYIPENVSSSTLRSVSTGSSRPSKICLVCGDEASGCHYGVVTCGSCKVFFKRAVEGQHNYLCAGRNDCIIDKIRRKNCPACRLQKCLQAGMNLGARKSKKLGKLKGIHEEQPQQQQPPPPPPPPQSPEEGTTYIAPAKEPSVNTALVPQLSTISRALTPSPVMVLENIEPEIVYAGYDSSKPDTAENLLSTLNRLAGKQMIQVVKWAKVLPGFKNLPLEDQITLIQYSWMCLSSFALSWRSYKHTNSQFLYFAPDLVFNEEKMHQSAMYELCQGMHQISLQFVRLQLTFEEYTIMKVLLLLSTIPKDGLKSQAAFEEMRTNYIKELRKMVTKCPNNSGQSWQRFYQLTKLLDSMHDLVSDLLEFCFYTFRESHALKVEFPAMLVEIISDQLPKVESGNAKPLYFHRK
The test is described as follows: Antagonist activity against MR. Type of test: functional. An outline of the steps: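 HEK-293 cells on poly-L-lysine-coated wells, transfected with pMMTV-LacZ reporter, pCMV-LUC control and MR expression vector plus empty pcDNA3. […] Four independent experiments, means ± SD.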

Test [6] deals with T1, 11-beta-hydroxysteroid dehydrogenase 1. The test is described as follows: Inhibition of human recombinant 11-beta-HSD1 transfected in intact HEK293 cells. Type of test: cell-based. The procedure, abridged:
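HEK-293 cells cotransfected (calcium phosphate) with 11β-HSD1 and H6PDH plasmids, replated after 6 h at 30000 cells/well in steroid-free DMEM for 18 h. Inhibitor 50 nM–20 µM final with 200 nM radiolabeled cortisone, 90 min at 37 °C; stopped with excess unlabeled steroids in methanol, TLC, scintillation counting. Mean ± SD, at least four experiments.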
Target sequence in this assay (P28845 whole entry): as the sequence (P28845 whole entry, looked up) above

Test [7] concerns the target T6, 11-beta-hydroxysteroid dehydrogenase type 2 (Homo sapiens, UniProt P80365).
T6 sequence (P80365 whole entry): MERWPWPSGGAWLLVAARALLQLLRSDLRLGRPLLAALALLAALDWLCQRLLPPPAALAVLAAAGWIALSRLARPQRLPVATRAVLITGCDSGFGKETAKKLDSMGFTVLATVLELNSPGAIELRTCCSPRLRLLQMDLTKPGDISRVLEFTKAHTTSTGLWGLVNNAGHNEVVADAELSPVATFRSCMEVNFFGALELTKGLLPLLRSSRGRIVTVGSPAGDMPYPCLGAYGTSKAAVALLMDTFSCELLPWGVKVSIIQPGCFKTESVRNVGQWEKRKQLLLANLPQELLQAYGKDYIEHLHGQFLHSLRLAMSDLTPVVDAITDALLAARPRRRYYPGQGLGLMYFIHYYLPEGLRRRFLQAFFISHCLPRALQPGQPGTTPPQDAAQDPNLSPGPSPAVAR
The test is described as follows: Inhibition of human recombinant 11betaHSD2 transfected in intact HEK293 cells. Type of test: cell-based.

The target of test [8] is T7, 11-beta-hydroxysteroid dehydrogenase 1 (Mus musculus, UniProt P50172). Nature of the test: Inhibition of 11-beta-HSD1-dependent cortisone conversion to cortisol in mouse intact C2C12 cells. The format is functional, cell-based. The procedure, abridged:
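Differentiation: confluent C2C12 myoblasts kept 7 days in DMEM with 2% horse serum to form myotubes. Day-7 myotubes incubated 1 h at 37 °C with 200 nM radiolabeled cortisone and varying inhibitor (formation linear over 15–60 min). Steroids extracted from medium with ethyl acetate, separated by TLC, conversion by scintillation counting.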

The target in test [9] is T7, 11-beta-hydroxysteroid dehydrogenase 1. Nature of the test: Inhibition of 11-beta-HSD1-dependent cortisone conversion to cortisol in mouse intact 3T3 L1 cells. Type of test: functional, cell-based. The procedure, abridged:
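3T3-L1 preadipocytes grown to confluence, held 48 h, differentiated 48 h (0.25 mM IBMX, 0.5 µM dexamethasone, 1 µg/mL insulin), then insulin medium 72 h, then insulin-free. Adipocytes incubated 45 min at 37 °C with 200 nM radiolabeled cortisone plus inhibitor at various concentrations. Medium steroids extracted, separated by TLC, scintillation counted.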

The structures appear in SMILES notation. Active and inactive are the calls of the source. The rule behind the calls is not given here. Where only a bound is given, the exact number is not on record here.

T7 sequence (P50172 whole entry): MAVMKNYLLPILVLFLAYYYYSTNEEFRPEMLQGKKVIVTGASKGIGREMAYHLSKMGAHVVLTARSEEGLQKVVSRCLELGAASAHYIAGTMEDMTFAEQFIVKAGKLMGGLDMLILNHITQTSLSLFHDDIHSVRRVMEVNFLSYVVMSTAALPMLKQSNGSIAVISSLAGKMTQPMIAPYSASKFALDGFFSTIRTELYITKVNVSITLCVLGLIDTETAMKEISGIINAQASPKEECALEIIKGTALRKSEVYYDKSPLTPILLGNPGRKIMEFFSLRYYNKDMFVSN

`CC(=O)O[C@H]1CC[C@]2(C)[C@H]3C(=O)C=C4[C@@H]5C[C@@](C)(C(=O)O)CC[C@]5(C)CC[C@@]4(C)[C@]3(C)CC[C@H]2C1(C)C` [ACETOXOLONE]: the Activity in [1] is more than 70%; with HEK293 it was “Not toxic”. Further, the figures for the IC50 in [2] and in test [3] were 18.8 µM and 3.78 µM, respectively.
On to `C[C@]12CCC(=O)C=C1CC[C@@H]1[C@@H]2C(=O)C[C@@]2(C)[C@H]1CC[C@]2(O)C(=O)CO`, for which the outcome in test [4] was inactive.
In the case of `CC(=O)OC1CC[C@]2(C)C3=C(C(=O)C[C@H]2C1(C)C)[C@]1(C)CCC(C(C)CCC(=O)O)[C@@]1(C)CC3=O` (some centres undefined), the Activity in [1] is more than 70%; with HEK293, “Not toxic”. The values for the IC50 (at Glucocorticoid receptor; in [5]) were 11.8 µM and 21 µM, respectively.
As to `C[C@H]1C[C@@]2(C)CC[C@](C)(C(=O)N[C@H](Cc3ccccc3)C(=O)O)C[C@@]2(C)C2=CC(=O)[C@@H]3[C@@]4(C)CC[C@H](O)C(C)(C)[C@@H]4CC[C@@]3(C)[C@@]21C`, the Activity in test [1] was more than 70%; in the test on HEK293, “Not toxic”. The IC50 in test [2] was more than 30 µM; in [3], 23.6 µM.
As for `COC(=O)[C@@]1(C)CC[C@]2(C)CC[C@]3(C)C(=CC(=O)[C@@H]4[C@@]5(C)CC[C@H](Oc6ccccc6C(=O)O)C(C)(C)[C@@H]5CC[C@]43C)[C@@H]2C1`, the values for the Activity (in [1]; with HEK293) were more than 70% and “Not toxic”, respectively. For the same compound, the IC50 is 3.84 µM in test [6], 48 µM in [7] and 10.3 µM in test [3].
With `COc1ccc(CCNC(=O)C23CCC(C)(C(=O)C2=O)C3(C)C)cc1OC` (centres undefined), the results for the Activity (in [1]; with HEK293) were more than 70% and “Not toxic”, respectively. Moreover, the IC50 in [2] was determined as 20.2 µM; in [6], 5.21 µM; in test [8] it was 4.17 µM; in test [9], 3.9 µM.
Regarding `CC1(C)[C@@H](N)CC[C@]2(C)[C@H]3C(=O)C=C4[C@@H]5C[C@@](C)(C(=O)O)CC[C@]5(C)CC[C@@]4(C)[C@]3(C)CC[C@@H]12`, the Activity in test [1] is more than 70%; in the test on HEK293, “Not toxic”. For the same compound, the IC50 is more than 30 µM in test [2], 1.02 µM in [6] and 6.04 µM in test [7].
